Bioassay records: PubChem BioAssay, Sanford-Burnham Center for Chemical Genomics
Rows were chosen to be rich in hits. Some 0.77% of all compounds tested hit in one or more screens of this group.
bIAP inhibitor: bovine intestinal alkaline phosphatase inhibitors, primary screen, selectivity assay for TNAP inhibitor project, biochemical, bovine IAP, CDP-star luminescence; AID 1019, 2008; alkaline phosphatase, intestinal [Bos taurus]; inhibition, % at 20 µM; purified bovine IAP, 30 min; 190,000 tested, under 10 active;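 active = over 50% inhibition of intestinal alkaline phosphatase at 20 µM in the single-dose screen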
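test system = bovine IAP enzyme | medium = DEA buffer 100 mM, pH 9.8, with MgCl2 1.0 mM, ZnCl2 0.02 mM | detection = luminescence | dosing = single compound dose of 20 µM, 2% DMSO final | incubation = 30 min reaction at room temperature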
hIAP block: human IAP inhibitors, primary screen, biochemical, luminescence, uHTS; purified IAP, CDP-Star luminescence, 30 min; inhibition, % at 10 µM; hit rate 0.12% among 330,000;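 active = inhibition reaching a set limit with compound at 10 µM in the primary screen, cut at about 35% in these data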
Target sequence (P09923 whole entry, looked up): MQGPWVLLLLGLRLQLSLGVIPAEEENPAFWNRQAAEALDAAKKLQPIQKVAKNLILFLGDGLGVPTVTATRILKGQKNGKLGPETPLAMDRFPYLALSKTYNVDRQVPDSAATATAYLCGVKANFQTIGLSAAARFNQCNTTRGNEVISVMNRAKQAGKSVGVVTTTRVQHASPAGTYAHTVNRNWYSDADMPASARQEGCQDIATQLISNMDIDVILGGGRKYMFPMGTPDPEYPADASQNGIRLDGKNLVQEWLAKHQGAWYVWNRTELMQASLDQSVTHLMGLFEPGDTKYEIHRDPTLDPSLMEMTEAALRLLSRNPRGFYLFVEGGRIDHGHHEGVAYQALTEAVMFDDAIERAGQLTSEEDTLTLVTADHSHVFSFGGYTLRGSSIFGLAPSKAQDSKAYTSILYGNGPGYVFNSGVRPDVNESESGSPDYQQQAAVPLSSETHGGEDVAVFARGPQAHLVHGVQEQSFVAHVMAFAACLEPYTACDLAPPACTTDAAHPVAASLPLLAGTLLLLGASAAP
mIAP activ: activators of mouse IAP, primary screen, biochemical, luminescence, uHTS; intestinal alkaline phosphatase [Mus musculus]; muIAP, CDP-Star luminescence, 30 min; stronger effect = higher value; 1 = vehicle-only enzyme signal, 0 = enzyme-free wells; activation factor at 10 µM; hit rate 0.24% among 330,000;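 active = activation factor of at least 2 at 20 µM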
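Assay system: mouse IAP enzyme / Compound: DMSO-dissolved test compounds / Timing: 30 min, room temperature / Measured by: luminescence from enzymatic CDP-Star hydrolysis / Control set: DMSO-only wells, enzyme-free buffer wells as negative control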
bIAP activator: bovine intestinal alkaline phosphatase activators, primary screen, biochemical, bovine IAP, CDP-star luminescence; alkaline phosphatase, intestinal [Bos taurus]; purified bovine IAP, 30 min; stronger effect = higher value; fold of DMSO-control signal, blank-subtracted; activation factor at 20 µM; hit rate 0.17% among 200,000; AID 1016, 2008;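 active = activation factor of 2 or more at 20 µM, a signal rise over negative controls twice the positive control's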
hIAP activ: human IAP activators, primary screen, biochemical, luminescence, uHTS; Intestinal-type alkaline phosphatase (Homo sapiens), P09923; purified human IAP, CDP-Star luminescence, 30 min; stronger effect = higher value; 1 = vehicle-only enzyme, 0 = enzyme-free background; hit rate 0.16% among 330,000; activation factor at 10 µM;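 active = activation factor of the enzyme at least 2-fold when tested at 20 µM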
mIAP inh: inhibitors of mouse IAP, primary screen, biochemical, luminescence, uHTS; intestinal alkaline phosphatase [Mus musculus]; purified mouse IAP, CDP-Star luminescence, 30 min; AID 2806, 2010; hit rate 0.2% among 330,000; inhibition, % at 10 µM;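 active = inhibition of at least 40% at 10 µM in the primary screen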
hIAP act confirm: human IAP activators, confirmation, biochemical, luminescence, single concentration, uHTS hits; shares compounds with hIAP activ; purified IAP, CDP-Star luminescence, 30 min; stronger effect = lower value; hit rate 10% among 880; activation (%Activity, negative = activation), % at 8.3 µM;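 active = at least twofold enzyme activation in any of six single-dose repeats, which the averaged readout prints as negative percent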
mIAP inh confirm: inhibitors of mouse IAP, confirmation, biochemical, luminescence, single concentration; shares compounds with mIAP inh; purified mouse IAP, CDP-Star luminescence, 30 min; inhibition, % at 10 µM; hit rate 4.7% among 11,000; AID 434971, 2010;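 active = inhibition of at least 40% at 10 µM in either of the two replicates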
Large screens that a line does not name were inactive (follow-up assays come after a bar, where shown).

COC(=O)C1=C(c2ccc(OC)c(OC)c2)C[C@@H]2CC[C@H]1N2C(=O)NC1CCCCC1	none (no result: bIAP inhibitor, bIAP activator)
CCC1=Nc2cc(C(=O)N3CCC4(CC3)OCCO4)ccc2Sc2ccc(Br)cc21	none (no result: bIAP inhibitor, bIAP activator)
O=[N+]([O-])c1cc(S(=O)(=O)c2ccc(O)c([N+](=O)[O-])c2)ccc1O	mIAP inh 63 | mIAP inh confirm 53
Cc1ccc(N2C(=O)/C(=C/c3ccc(CN(CCC#N)S(C)(=O)=O)o3)C(=O)NC2=S)cc1	mIAP inh 47 | mIAP inh confirm 44
O=C1NC(=S)NC(=O)C1=Cc1ccc2c(c1)CCN2CCCCl	mIAP inh 66 (no result: bIAP inhibitor, bIAP activator) | mIAP inh confirm 73
Cc1ccc(C(O)(C(=O)NNC(=O)CN2CCN(C)CC2)c2ccc(C)cc2)cc1	none
N/C(=N\[N+](=O)[O-])N/N=C/c1ccc(O)cc1	none
CCOc1ccc2nc(N=Nc3c(O)[nH]c(=S)[nH]c3=O)sc2c1	mIAP inh 44
C[CH2][Hg][S]c1ccccc1C(=O)O	none (no result: bIAP inhibitor, bIAP activator)
CCN(CC)c1ccc(/C=C2/C(=O)NC(=O)N(Cc3ccco3)C2=O)cc1	mIAP inh 61 | mIAP inh confirm 46
COC(=O)C1=C(c2ccc(OC)c(OC)c2)C[C@@H]2CC[C@H]1N2C(=O)NCC1CC1	none (no result: bIAP inhibitor, bIAP activator)
O=C1NC(=O)N(c2ccccc2F)C(=O)/C1=C/c1ccc(Sc2nc3ccccc3[nH]2)o1	none (no result: hIAP block, mIAP activ, hIAP activ, mIAP inh)
COC(=O)C1=C(c2cc3ccccc3s2)C[C@@H]2CC[C@H]1N2C(=O)NCCNC(C)=O	none (no result: bIAP inhibitor, bIAP activator)
O=C(Cc1cc(=O)[nH]c(=O)[nH]1)N1CCN(CCO)CC1	none (no result: hIAP block, mIAP activ, hIAP activ, mIAP inh)
Cc1cccc(C(O)(C(=O)NNC(=O)CN2CCN(C)CC2)c2cccc(C)c2)c1	bIAP activator 2.3
N[C@@H](CCl)C(=O)O	none (no result: bIAP inhibitor, bIAP activator)
COc1cccc(N2C(=O)NC(=O)/C(=C/c3ccc([N+](=O)[O-])s3)C2=O)c1	mIAP inh 48 (no result: bIAP inhibitor, bIAP activator) | mIAP inh confirm 51
CC[C@H]1CN(C)CCc2c([nH]c3ccccc23)C(=O)C[C@@H]1/C(=C\OC)C(=O)OC	none (no result: bIAP inhibitor, bIAP activator)
C[C@]12CCC3C(CC[C@H]4C[C@@H](O)[C@H](O)C[C@]34C)C1CC[C@@H]2O (stereo not given in full)	none (no result: bIAP inhibitor, bIAP activator)
CC(C)Cc1nnc(NC(=O)CCC(=O)N2CCC3(CC2)OCCO3)s1	hIAP activ 2.3 (no result: bIAP inhibitor, bIAP activator) | hIAP act confirm inactive
CN(C)c1ccc(/C=C2/C(=O)NC(=O)N(Cc3ccco3)C2=O)cc1	mIAP inh 48 | mIAP inh confirm 48
COc1cc(/C=C/[N+](=O)[O-])ccc1O	mIAP inh 46
NC(Cc1cc(O)c(O)cc1O)C(=O)O (stereo not given)	mIAP inh 84 (no result: bIAP inhibitor, bIAP activator) | mIAP inh confirm 88
O=C1NC(=S)NC(=O)C1C/C=C/c1ccccc1	mIAP inh 42
O=C/C=C/c1ccccc1	none (no result: bIAP inhibitor, bIAP activator)
CN(C)c1nc(-c2ccccc2)[n+](C)s1	hIAP block 42 | hIAP act confirm inactive
Nc1nonc1C(=O)N/N=C/c1ccc([N+](=O)[O-])o1	mIAP inh 55 | mIAP inh confirm 72
CN1C2CCC1C(C(=O)O)C(O)C2 (stereo not given)	none (no result: bIAP inhibitor, bIAP activator)
Cc1ccc(-c2nc(N3CCOCC3)s[n+]2-c2ccccc2)cc1	none (no result: hIAP block, mIAP activ, hIAP activ, mIAP inh)
O=C(NC1CCCCC1)Oc1cc2oc(=O)sc2cc1Cl	mIAP inh 61 (no result: bIAP inhibitor, bIAP activator) | mIAP inh confirm 76
CCN(CC)c1ccc(/C=C2\C(=O)NC(=O)N(CC3CCCO3)C2=O)cc1 (stereo not given)	none (no result: bIAP inhibitor)
C=CCN1C(=O)NC(=O)/C(=C\c2ccc(-c3ccccc3[N+](=O)[O-])o2)C1=O	none
Cc1cccc(-n2c(O)c(C)c(=O)[nH]c2=S)c1	none (no result: hIAP block, mIAP activ, hIAP activ, mIAP inh)
O=C1NC(=O)N(c2cccc(Cl)c2)C(=O)/C1=C\c1ccc(Sc2nc3ccccc3[nH]2)o1	mIAP inh 46 | mIAP inh confirm 50
COc1ccc(N2C(=O)NC(=O)/C(=C\c3ccc([N+](=O)[O-])s3)C2=O)cc1	none
O=C1NC(=O)N(Cc2ccco2)C(=O)/C1=C/c1ccc(-c2cccc([N+](=O)[O-])c2)o1	mIAP inh 61 | mIAP inh confirm 68
CCc1cc(=O)oc2cc(OCC(=O)N3C[C@H]4C[C@@H](C3)c3cccc(=O)n3C4)ccc12	none (no result: bIAP inhibitor, bIAP activator)
CCOC(=O)c1c(-n2c(C)cc(C=C3C(=O)NC(=S)NC3=O)c2C)sc2c1CCCC2	mIAP inh 51 (no result: bIAP inhibitor)
O=C1NC(=O)N(Cc2ccco2)C(=O)/C1=C\c1cccn1CCOc1ccc(Cl)cc1	mIAP inh 49 | mIAP inh confirm 50
CC(C)NP(=O)(NC(C)C)OP(=O)(NC(C)C)NC(C)C	none (no result: bIAP inhibitor, bIAP activator)
Cc1ccc(CN2C3CCCC2CC(NC(=O)Nc2cccc(F)c2)C3)cc1 (stereo not given)	mIAP activ 11, bIAP activator 6.7, hIAP activ 2.2 | hIAP act confirm inactive | mIAP inh confirm inactive
Cc1cccc(OCCn2cccc2/C=C2/C(=O)NC(=O)N(Cc3ccco3)C2=O)c1	mIAP inh 40 (no result: bIAP inhibitor, bIAP activator) | mIAP inh confirm 57
O=C1NC(=O)N(Cc2ccccc2)C(=O)/C1=C/C=C/c1ccco1	mIAP inh 57 (no result: bIAP inhibitor, bIAP activator) | mIAP inh confirm 66
